Test system: HEK-293T
Assay: Multiplex assay against HEK293T
Format: toxicity, cell-based
Details: human
How it was run: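 On a CQ1 microscope at 37°C and 5% CO2, live cells were imaged after compound addition. They had been stained at seeding with Hoechst33342, BioTracker Green Microtubule Cytoskeleton Dye, MitoTracker Red and Annexin V Alexa Fluor 680. CellPathfinder machine-learning gating assigned cells to Hoechst high-intensity objects or normal cells, normal cells to healthy, pyknosed or fragmented nuclei, and pyknosed cells to mitotic or apoptotic. Tubulin, mitochondrial-mass and membrane-permeability phenotypes are per cents of healthy-nucleus cells.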

[1] = 12 h, 1 µM, compound concentration 1 uM, replicate 1
[2] = 12 h, 1 µM, compound concentration 1 uM, replicate 2
[3] = 12 h, 10 µM, compound concentration 10 uM, replicate 1
[4] = 12 h, 10 µM, compound concentration 10 uM, replicate 2
[5] = 24 h, 1 µM, compound concentration 1 uM, replicate 1
[6] = 24 h, 1 µM, compound concentration 1 uM, replicate 2
[7] = 24 h, 10 µM, compound concentration 10 uM, replicate 1
[8] = 24 h, 10 µM, compound concentration 10 uM, replicate 2
[9] = 48 h, 1 µM, compound concentration 1 uM, replicate 1
[10] = 48 h, 1 µM, compound concentration 1 uM, replicate 2
[11] = 48 h, 10 µM, compound concentration 10 uM, replicate 1
[12] = 48 h, 10 µM, compound concentration 10 uM, replicate 2

O=C(NCCN1CCC(n2c(=O)[nH]c3cc(Cl)ccc32)CC1)c1ccc(F)cc1 [HALOPEMIDE]
Population Apoptotic (%) [1]: 46% | Population Fragmented Nuclei (%) [1]: 5% | Population Healthy Nuclei (%) [1]: 81% | Population Hoechst High Intensity Objects (%) [1]: 7% | Population Membrane Permeable-Phenotype (%) [1]: 0% | Population Mitochondria Different-Phenotype (%) [1]: 54% | Population Mitotic Cells (%) [1]: 53% | Population Normal (%) [1]: 92% | Population Pyknosed Nuclei (%) [1]: 13% | Population Tubulin-Different-Phenotype (%) [1]: 42% | Total Cell Count [1]: 334 | Population Apoptotic (%) [2]: 43% | Population Healthy Nuclei (%) [2]: 79% | Population Hoechst High Intensity Objects (%) [2]: 10% | Population Mitochondria Different-Phenotype (%) [2]: 62% | Population Mitotic Cells (%) [2]: 56% | Population Normal (%) [2]: 89% | Population Pyknosed Nuclei (%) [2]: 15% | Population Tubulin-Different-Phenotype (%) [2]: 29% | Total Cell Count [2]: 373 | Population Apoptotic (%) [3]: 39% | Population Fragmented Nuclei (%) [3]: 5% | Population Healthy Nuclei (%) [3]: 74% | Population Hoechst High Intensity Objects (%) [3]: 14% | Population Membrane Permeable-Phenotype (%) [3]: 0% | Population Mitochondria Different-Phenotype (%) [3]: 76% | Population Mitotic Cells (%) [3]: 60% | Population Normal (%) [3]: 85% | Population Pyknosed Nuclei (%) [3]: 20% | Population Tubulin-Different-Phenotype (%) [3]: 68% | Total Cell Count [3]: 460 | Population Apoptotic (%) [4]: 65% | Population Fragmented Nuclei (%) [4]: 6% | Population Healthy Nuclei (%) [4]: 72% | Population Hoechst High Intensity Objects (%) [4]: 13% | Population Membrane Permeable-Phenotype (%) [4]: 1% | Population Mitochondria Different-Phenotype (%) [4]: 84% | Population Mitotic Cells (%) [4]: 34% | Population Normal (%) [4]: 86% | Population Pyknosed Nuclei (%) [4]: 21% | Population Tubulin-Different-Phenotype (%) [4]: 59% | Total Cell Count [4]: 319 | Population Apoptotic (%) [5]: 40% | Population Fragmented Nuclei (%) [5]: 7% | Population Healthy Nuclei (%) [5]: 79% | Population Hoechst High Intensity Objects (%) [5]: 3% | Population Membrane Permeable-Phenotype (%) [5]: 1% | Population Mitochondria Different-Phenotype (%) [5]: 35% | Population Mitotic Cells (%) [5]: 59% | Population Normal (%) [5]: 96% | Population Pyknosed Nuclei (%) [5]: 12% | Population Tubulin-Different-Phenotype (%) [5]: 24% | Total Cell Count [5]: 471 | Population Fragmented Nuclei (%) [6]: 9% | Population Hoechst High Intensity Objects (%) [6]: 6% | Population Membrane Permeable-Phenotype (%) [6]: 0% | Population Mitochondria Different-Phenotype (%) [6]: 37% | Population Normal (%) [6]: 93% | Population Pyknosed Nuclei (%) [6]: 11% | Population Tubulin-Different-Phenotype (%) [6]: 21% | Total Cell Count [6]: 508 | Population Apoptotic (%) [7]: 27% | Population Fragmented Nuclei (%) [7]: 8% | Population Healthy Nuclei (%) [7]: 72% | Population Hoechst High Intensity Objects (%) [7]: 8% | Population Membrane Permeable-Phenotype (%) [7]: 1% | Population Mitochondria Different-Phenotype (%) [7]: 63% | Population Mitotic Cells (%) [7]: 72% | Population Normal (%) [7]: 91% | Population Pyknosed Nuclei (%) [7]: 19% | Population Tubulin-Different-Phenotype (%) [7]: 64% | Total Cell Count [7]: 580 | Population Apoptotic (%) [8]: 64% | Population Fragmented Nuclei (%) [8]: 9% | Population Healthy Nuclei (%) [8]: 70% | Population Membrane Permeable-Phenotype (%) [8]: 0% | Population Mitochondria Different-Phenotype (%) [8]: 78% | Population Mitotic Cells (%) [8]: 35% | Population Pyknosed Nuclei (%) [8]: 20% | Population Tubulin-Different-Phenotype (%) [8]: 62% | Total Cell Count [8]: 361 | Population Apoptotic (%) [9]: 30% | Population Fragmented Nuclei (%) [9]: 13% | Population Healthy Nuclei (%) [9]: 79% | Population Hoechst High Intensity Objects (%) [9]: 1% | Population Membrane Permeable-Phenotype (%) [9]: 1% | Population Mitochondria Different-Phenotype (%) [9]: 21% | Population Mitotic Cells (%) [9]: 69% | Population Normal (%) [9]: 98% | Population Pyknosed Nuclei (%) [9]: 6% | Population Tubulin-Different-Phenotype (%) [9]: 16% | Total Cell Count [9]: 841 | Population Apoptotic (%) [10]: 28% | Population Hoechst High Intensity Objects (%) [10]: 3% | Population Membrane Permeable-Phenotype (%) [10]: 0% | Population Mitotic Cells (%) [10]: 71% | Population Normal (%) [10]: 96% | Population Pyknosed Nuclei (%) [10]: 7% | Population Tubulin-Different-Phenotype (%) [10]: 10% | Total Cell Count [10]: 675 | Population Apoptotic (%) [11]: 37% | Population Fragmented Nuclei (%) [11]: 14% | Population Healthy Nuclei (%) [11]: 72% | Population Hoechst High Intensity Objects (%) [11]: 8% | Population Membrane Permeable-Phenotype (%) [11]: 1% | Population Mitochondria Different-Phenotype (%) [11]: 57% | Population Mitotic Cells (%) [11]: 62% | Population Normal (%) [11]: 91% | Population Pyknosed Nuclei (%) [11]: 12% | Population Tubulin-Different-Phenotype (%) [11]: 55% | Total Cell Count [11]: 706 | Population Apoptotic (%) [12]: 60% | Population Healthy Nuclei (%) [12]: 74% | Population Hoechst High Intensity Objects (%) [12]: 6% | Population Mitochondria Different-Phenotype (%) [12]: 64% | Population Mitotic Cells (%) [12]: 40% | Population Normal (%) [12]: 93% | Population Pyknosed Nuclei (%) [12]: 11% | Total Cell Count [12]: 531

— ChEMBL document CHEMBL5058577, “EUbOPEN Chemogenomics Library 2 (Multiplex)” (2022)
